Measurements of several laboratories.
Lines come from different studies, so protocols differ.
Target: Mitogen-activated protein kinase kinase kinase 1 (MAP3K1, Homo sapiens, UniProt Q13233)

Compound | observed | action | method | tested at | quantity | value
CC(C)(C)c1nc2c(s1)c1nc(N)ncc1c1ccc(NS(=O)(=O)c3c(F)cccc3F)c(F)c12 | enzyme activity | inhibitor | radiometric | 1 µM | remaining activity | 90%
CS(=O)(=O)NCC[C@H](NC(=O)c1cncc2c1cnn2-c1ccc(F)cc1)c1ccnc(S(C)(=O)=O)c1 | cell-free assay | – | competition with immobilised ligand | 1 µM | remaining binding | 100%
CC(C)(C)c1nc(-c2cccc(NS(=O)(=O)c3c(F)cccc3F)c2F)c(-c2ccnc(N)n2)s1 | enzyme activity | inhibitor | radiometric | 1 µM | remaining activity | 84%
O=C(Nc1cnn(-c2csc(C(=O)NC3COC3)c2)c1)Nc1c(F)cccc1Cl | enzyme activity | inhibitor | – | 5 µM | remaining activity | 98.7%
CC(C)(O)[C@H]1CC[C@H](Nc2ccc3ncc(-c4cccc(C(F)(F)F)c4)n3n2)CC1 | enzyme activity | inhibitor | – | 1 µM | remaining activity | 99%
COc1cc(/C=C/C(=O)CC(=O)/C=C/c2ccc(O)c(OC)c2)ccc1O | enzyme activity | inhibitor | – | 1 µM | activity vs control | 89%
CN(C)C(=O)Cn1cc(-c2nc([C@@](C)(c3ccc(-c4cnc(N)nc4)cc3)C3CC3)no2)cn1 | cell-free assay | – | competition with immobilised ligand | 1 µM | remaining binding | 90%
CC1CCCN1c1nccc(-c2cnn3ncccc23)n1 (stereo not shown) | binding | – | – | 1 µM | remaining binding | 87%
Cc1sc(C(=O)NC2COC2)cc1-n1cc(NC(=O)Nc2c(F)cccc2Cl)cn1 | enzyme activity | inhibitor | – | 10 µM | remaining activity | 94.5%
Oc1cccc(-c2nc(N3CCOCC3)c3oc4ncccc4c3n2)c1 | enzyme activity | inhibitor | – | 10 µM | remaining activity | 97%
Cc1ccc(C(=O)Nc2ccc(CN3CCN(C)CC3)c(C(F)(F)F)c2)cc1C#Cc1cnc2cccnn12 | enzyme activity | inhibitor | – | 23.5 nM | remaining activity | 82%
Cn1c(=O)n(-c2ccc(C(C)(C)C#N)cc2)c2c3cc(-c4cnc5ccccc5c4)ccc3ncc21 | enzyme activity | inhibitor | – | 10 µM | remaining activity | 67%
CN(C)C(=O)Cn1cc(-c2nc(C3(c4ccc(-c5cnc(N)nc5)cc4)CC3)no2)cn1 | cell-free assay | – | competition with immobilised ligand | 1 µM | remaining binding | 77%
Nc1ncnc2occ(-c3ccc(NC(=O)Nc4cc(C(F)(F)F)ccc4F)cc3)c12 | cell-free assay | inhibitor | – | 20 µM | remaining signal | 6.9%
FC(F)(F)Oc1cccc(-c2cnc3ccc(-c4ccncc4)nn23)c1 | enzyme activity | inhibitor | radiometric | 1 µM | activity vs control | 94%
COc1cc(Nc2cnc(C#N)c(O[C@H](C)CN(C)C)n2)ncc1-c1cnn(C)c1 | enzyme activity | inhibitor | radiometric | 1 µM | remaining activity | 92%
